According to paper PMC4834512 (Innate Immunity, 2016):
Values joined by “and” are separate entries in the source; they are usually repeats but may differ in a detail not shown here. Equal entries are not always repeated.

Assays:
LPS from E. coli = test: LPS inactivation by PMB in plasma, LAL test; type: biochemical, Escherichia coli; settings: 5 ng/ml LPS from E. coli, fresh human heparinized plasma, 60 min 37℃
How it was run: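 Fresh human heparinized plasma spiked with E. coli LPS (5 or 0.5 ng/ml) was incubated with test compound at 0, 10, 100, 250, 500 and 1000 ng/ml for 60 min at 37℃ in pyrogen-free glass vials. Endotoxin activity was read by kinetic chromogenic LAL test. ENC50 is the concentration reducing activity by 50% relative to LPS-spiked plasma without test compound.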

plasma proteins [1] = settings: assumed value from the literature; cited from earlier work
plasma proteins [2] = type: in vitro ADME, human
How it was run: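 Fresh citrate-anticoagulated plasma from three donors was spiked with 1 µg/ml test compound. Aliquots were centrifuged (10,000 g, 20 min) through ultrafiltration membranes of 10, 30, 50 or 100 kDa MMCO, and filtrates were stored at −20℃. Drug in filtrates was measured by competitive ELISA (detection limit 1 ng/ml; samples diluted into 0–100 ng/ml range). Total protein was measured by automated analyser. The same filtration was run in 0.9% NaCl to check binding to the filter.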

Polymyxin B [PMB]
ENC50 (endotoxin neutralizing concentration) (LPS from E. coli): 381 ng/mL and < 400 ng/mL | Plasma protein binding of PMB (plasma proteins [1]): up to 90% | PMB % of + control in filtrate (plasma proteins [2]; 100 kDa MMCO, citrate plasma, 1 µg/ml PMB, ultrafiltration 10,000 g 20 min, ELISA, mean ± SD n = 3): 25 ± 13% | PMB-content of filtrates compared with a PMB-solution without plasma (plasma proteins [2]; membranes with smaller pores than 100 kDa MMCO (10, 30, 50 kDa)): < 10%
